# Source: ChEMBL document CHEMBL1126724, “Multiple binding modes for the receptor-bound conformations of cyclic AII agonists” (J Med Chem, 1993)
# pEC50: −log10 of the molar value. *1 amine or outer side, *2 acyl side, *3 side chain or, on linkers, in order; H or OH if unused. Where a SMILES comes first, the peptide text is derived from it. Bridges are numbered along the chain shown (N, C = ends). Roman numbers before positions name the chains, in order. [ ]: non-standard residue; d: D form. Pro(4R-SH) = O=C([C@@H]1C[C@@H](S[*:3])CN1[*:1])[*:2]; Pro(4S-SH) = O=C([C@@H]1C[C@H](S[*:3])CN1[*:1])[*:2]; hCys = N[C@@H](CCS)C(=O)O; Orn = NCCC[C@H](N)C(=O)O; Sar = CNCC(=O)O
# Assays:
# [1] = organism: Oryctolagus cuniculus; assay: Agonist efficacy assessed from contractile responses on rabbit aorta (AT1); assay type: functional
# In short: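 Rabbit thoracic aortic rings held in 20-mL baths of Krebs-bicarbonate at 37 °C, gassed with 5% CO2 in oxygen. Resting tension 4.0 g, 90-min equilibration. Peptides added cumulatively until maximal response. EC50 read graphically from the curves as the concentration giving 50% of maximal contraction.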
# [2] = biological target: T1, Angiotensin II receptor (AT-1) type-1 (Rattus norvegicus, UniProt P29089+P25095); assay: In vitro binding affinity to the angiotensin II receptor, type 1 in rat liver
# T1 sequence (P29089 whole entry): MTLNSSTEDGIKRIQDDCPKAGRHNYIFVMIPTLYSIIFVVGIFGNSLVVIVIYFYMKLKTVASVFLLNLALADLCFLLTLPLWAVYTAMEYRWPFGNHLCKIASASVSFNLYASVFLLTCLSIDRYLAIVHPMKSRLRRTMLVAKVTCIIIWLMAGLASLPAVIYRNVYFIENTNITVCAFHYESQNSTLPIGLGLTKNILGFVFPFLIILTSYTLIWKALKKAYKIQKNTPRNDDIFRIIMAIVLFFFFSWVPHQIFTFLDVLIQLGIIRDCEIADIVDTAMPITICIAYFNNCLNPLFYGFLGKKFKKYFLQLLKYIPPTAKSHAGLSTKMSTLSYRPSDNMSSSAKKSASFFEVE
# T1 sequence (P25095 whole entry): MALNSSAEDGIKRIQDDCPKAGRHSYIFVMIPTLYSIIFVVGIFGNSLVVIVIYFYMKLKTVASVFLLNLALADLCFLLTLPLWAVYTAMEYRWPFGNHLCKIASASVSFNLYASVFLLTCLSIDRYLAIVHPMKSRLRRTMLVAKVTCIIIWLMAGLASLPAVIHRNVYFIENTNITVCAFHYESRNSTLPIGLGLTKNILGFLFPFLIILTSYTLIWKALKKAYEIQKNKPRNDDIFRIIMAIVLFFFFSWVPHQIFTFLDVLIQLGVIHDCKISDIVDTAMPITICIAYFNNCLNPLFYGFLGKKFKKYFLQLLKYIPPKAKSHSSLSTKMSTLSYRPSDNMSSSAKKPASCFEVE
# In short: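 Buffer: 50 mM NaH2PO4 pH 7.1 with 100 μM bacitracin, 0.2% BSA, 100 mM NaCl, 10 mM MgCl2, 1 mM EGTA. Incubated 1 h at 25 °C, then filtered, and filters counted. IC50 from weighted nonlinear regression to the mass action equation.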
SMILES,pEC50 [1],IC50 [2] [µM]
CNCC(=O)N[C@@H](CCCN=C(N)N)C(=O)N1C[C@@H]2C[C@H]1C(=O)N[C@@H](Cc1ccc(O)cc1)C(=O)N[C@H](C(=O)N[C@@H](Cc1c[nH]cn1)C(=O)N1CCC[C@H]1C(=O)N[C@@H](Cc1ccccc1)C(=O)O)CSSC[C@H](C(=O)N[C@H](Cc1c[nH]cn1)C(=O)N1CCC[C@@H]1C(=O)N[C@H](Cc1ccccc1)C(=O)O)NC(=O)[C@@H](Cc1ccc(O)cc1)NC(=O)[C@H]1C[C@H](CN1C(=O)[C@@H](CCCN=C(N)N)NC(=O)CNC)SS2,6.34,0.19
CNCC(=O)N[C@@H](CCCN=C(N)N)C(=O)N[C@H]1CSSC[C@@H](C(=O)N[C@@H](Cc2ccccc2)C(=O)O)NC(=O)[C@H](Cc2c[nH]cn2)NC(=O)[C@H](C(C)C)NC(=O)[C@H](Cc2ccc(O)cc2)NC1=O (H-[Sar]RCYVHCF-OH; disulfide 3-7),–,1.23
CNCC(=O)N[C@@H](CCCN=C(N)N)C(=O)N[C@H]1CSSC[C@@H](C(=O)O)NC(=O)[C@@H]2CCCN2C(=O)[C@H](Cc2c[nH]cn2)NC(=O)[C@H](C(C)C)NC(=O)[C@H](Cc2ccc(O)cc2)NC1=O (H-[Sar]RCYVHPC-OH; disulfide 3-8),–,0.52
CNCC(=O)N[C@@H](CCCN=C(N)N)C(=O)N[C@H]1CC(=O)NCCCC[C@@H](C(=O)N[C@@H](Cc2c[nH]cn2)C(=O)N2CCC[C@H]2C(=O)N[C@@H](Cc2ccccc2)C(=O)O)NC(=O)[C@H](Cc2ccc(O)cc2)NC1=O (H-[Sar]RDYKHPF-OH; lactam 3-5),7.28,0.012
CNCC(=O)N[C@@H](CCCN=C(N)N)C(=O)N[C@H]1CC(=O)NCCC[C@@H](C(=O)N[C@@H](Cc2c[nH]cn2)C(=O)N2CCC[C@H]2C(=O)N[C@@H](Cc2ccccc2)C(=O)O)NC(=O)[C@H](Cc2ccc(O)cc2)NC1=O (H-[Sar]RDY[Orn]HPF-OH; lactam 3-5),–,0.683
CNCC(=O)N[C@@H](CCCN=C(N)N)C(=O)N[C@H]1CCC(=O)NCCCC[C@@H](C(=O)N[C@@H](Cc2c[nH]cn2)C(=O)N2CCC[C@H]2C(=O)N[C@@H](Cc2ccccc2)C(=O)O)NC(=O)[C@H](Cc2ccc(O)cc2)NC1=O (H-[Sar]REYKHPF-OH; lactam 3-5),–,0.089
CNCC(=O)N[C@@H](CCCN=C(N)N)C(=O)N[C@H](C(=O)N[C@@H](Cc1ccc(O)cc1)C(=O)N[C@H]1CSSC[C@@H](C(=O)O)NC(=O)[C@@H]2CCCN2C(=O)[C@H](Cc2c[nH]cn2)NC1=O)C(C)C (H-[Sar]RVYCHPC-OH; disulfide 5-8),–,1.2
CNCC(=O)N[C@@H](CCCN=C(N)N)C(=O)N[C@H]1CCSS[C@@H]2C[C@@H](C(=O)N[C@@H](Cc3c[nH]cn3)C(=O)N3CCC[C@H]3C(=O)N[C@@H](Cc3ccccc3)C(=O)O)N(C2)C(=O)[C@H](Cc2ccc(O)cc2)NC1=O (H-[Sar]R[hCys]Y[Pro(4R-SH)]HPF-OH; disulfide 3-5),7.89,0.0013
CNCC(=O)N[C@@H](CCCN=C(N)N)C(=O)N[C@H]1CCSS[C@H]2C[C@@H](C(=O)N[C@@H](Cc3c[nH]cn3)C(=O)N3CCC[C@H]3C(=O)N[C@@H](Cc3ccccc3)C(=O)O)N(C2)C(=O)[C@H](Cc2ccc(O)cc2)NC1=O (H-[Sar]R[hCys]Y[Pro(4S-SH)]HPF-OH; disulfide 3-5),6.16,0.11
CNCC(=O)N[C@@H](CCCNC(=N)N)C(=O)N[C@H]1CCSSCC[C@@H](C(=O)N[C@@H](Cc2cnc[nH]2)C(=O)N2CCC[C@H]2C(=O)N[C@@H](Cc2ccccc2)C(=O)O)NC(=O)[C@H](Cc2ccc(O)cc2)NC1=O (H-[Sar]R[hCys]Y[hCys]HPF-OH; disulfide 3-5),–,0.0013
"CNCC(=O)N[C@@H](CCCN=C(N)N)C(=O)N[C@H]1CSSC[C@@H](C(=O)N[C@@H](Cc2c[nH]cn2)C(=O)N2CCC[C@H]2C(=O)N[C@@H](Cc2ccccc2)C(=O)O)NC(=O)[C@H](Cc2ccc(O)cc2)NC(=O)[C@@H](NC(=O)[C@H](CCCN=C(N)N)NC(=O)CNC)CSSC[C@@H](C(=O)N[C@@H](Cc2c[nH]cn2)C(=O)N2CCC[C@H]2C(=O)N[C@@H](Cc2ccccc2)C(=O)O)NC(=O)[C@H](Cc2ccc(O)cc2)NC1=O (I: H-[Sar]RCYCHPF-OH / II: H-[Sar]RCYCHPF-OH; disulfide I:3-II:5, I:5-II:3)",–,0.028
CC[C@H](C)[C@H](NC(=O)[C@H](Cc1ccc(O)cc1)NC(=O)[C@@H](NC(=O)[C@H](CCCNC(=N)N)NC(=O)[C@@H](N)CC(=O)O)C(C)C)C(=O)N[C@@H](Cc1cnc[nH]1)C(=O)N1CCC[C@H]1C(=O)N[C@@H](Cc1ccccc1)C(=O)O [ANGIOTENSIN II],8.60,–

# Second part, the molecule after the results:
pEC50 [1],IC50 [2] [µM],SMILES
–,0.0076,CNCC(=O)N[C@@H](CCCN=C(N)N)C(=O)N[C@H]1CSSC[C@@H](C(=O)N[C@@H](Cc2c[nH]cn2)C(=O)N2CCC[C@H]2C(=O)N[C@@H](Cc2ccccc2)C(=O)O)NC(=O)[C@H](Cc2ccc(O)cc2)NC1=O (H-[Sar]RCYCHPF-OH; disulfide 3-5)
6.80,0.018,CNCC(=O)N[C@@H](CCCN=C(N)N)C(=O)N[C@H]1CSS[C@@H]2C[C@@H](C(=O)N[C@@H](Cc3c[nH]cn3)C(=O)N3CCC[C@H]3C(=O)N[C@@H](Cc3ccccc3)C(=O)O)N(C2)C(=O)[C@H](Cc2ccc(O)cc2)NC1=O (H-[Sar]RCY[Pro(4R-SH)]HPF-OH; disulfide 3-5)
–,0.062,CNCC(=O)N[C@@H](CCCN=C(N)N)C(=O)N[C@H]1CSS[C@H]2C[C@@H](C(=O)N[C@@H](Cc3c[nH]cn3)C(=O)N3CCC[C@H]3C(=O)N[C@@H](Cc3ccccc3)C(=O)O)N(C2)C(=O)[C@H](Cc2ccc(O)cc2)NC1=O (H-[Sar]RCY[Pro(4S-SH)]HPF-OH; disulfide 3-5)
–,0.0026,CNCC(=O)N[C@@H](CCCN=C(N)N)C(=O)N[C@H]1CSSCC[C@@H](C(=O)N[C@@H](Cc2c[nH]cn2)C(=O)N2CCC[C@H]2C(=O)N[C@@H](Cc2ccccc2)C(=O)O)NC(=O)[C@H](Cc2ccc(O)cc2)NC1=O (H-[Sar]RCY[hCys]HPF-OH; disulfide 3-5)
–,0.087,CNCC(=O)N[C@@H](CCCN=C(N)N)C(=O)N1C[C@H]2C[C@H]1C(=O)N[C@@H](Cc1ccc(O)cc1)C(=O)N[C@H](C(=O)N[C@@H](Cc1c[nH]cn1)C(=O)N1CCC[C@H]1C(=O)N[C@@H](Cc1ccccc1)C(=O)O)CSS2 (H-[Sar]R[Pro(4R-SH)]YCHPF-OH; disulfide 3-5)
6.15,0.029,CNCC(=O)N[C@@H](CCCN=C(N)N)C(=O)N1C[C@H]2C[C@H]1C(=O)N[C@@H](Cc1ccc(O)cc1)C(=O)N[C@H](C(=O)N[C@@H](Cc1c[nH]cn1)C(=O)N1CCC[C@H]1C(=O)N[C@@H](Cc1ccccc1)C(=O)O)CCSS2 (H-[Sar]R[Pro(4R-SH)]Y[hCys]HPF-OH; disulfide 3-5)
6.36,0.51,CNCC(=O)N[C@@H](CCCN=C(N)N)C(=O)N1C[C@@H]2C[C@H]1C(=O)N[C@@H](Cc1ccc(O)cc1)C(=O)N[C@H](C(=O)N[C@@H](Cc1c[nH]cn1)C(=O)N1CCC[C@H]1C(=O)N[C@@H](Cc1ccccc1)C(=O)O)CCSS2 (H-[Sar]R[Pro(4S-SH)]Y[hCys]HPF-OH; disulfide 3-5)
8.49,–,CNCC(=O)N[C@@H](CCCN=C(N)N)C(=O)N[C@H]1CCSSCC[C@@H](C(=O)N[C@@H](Cc2c[nH]cn2)C(=O)N2CCC[C@H]2C(=O)N[C@@H](Cc2ccccc2)C(=O)O)NC(=O)[C@H](Cc2ccc(O)cc2)NC1=O (H-[Sar]R[hCys]Y[hCys]HPF-OH; disulfide 3-5)
